In ChEMBL document CHEMBL3525918, “Utility of drug depletion-time profiles in isolated hepatocytes for accessing hepatic uptake clearance: identifying rate-limiting steps and role of passive processes” (Drug Metab Dispos, 2012):

Tests used:
[1] = Drug metabolism in Sprague-Dawley rat hepatocytes assessed per 10^6 cells at 0.1 to 10 uM up to 90 mins by conventional assay; assay type: ADME, cell-based, Hepatocyte
Procedure, shortened: (§1)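 Fresh rat hepatocytes from collagenase perfusion (viability >85%), three independent preparations. Drug at final 0.1–10 µM in Williams' medium E, 0.5% methanol, preincubated 5 min at 37°C, then mixed with hepatocytes (final 0.1–1 x 10^6 cells/mL) and shaken at 37°C. Ten time points up to 90 min, terminated by snap-freezing the whole cell-plus-medium matrix. LC-MS/MS quantitation; mono- or biexponential depletion fit gives kdep.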

[2] = Drug metabolism in Sprague-Dawley rat hepatocytes assessed per 10^6 cells at 0.1 to 10 uM up to 90 mins by media-loss method; assay type: ADME, cell-based, Hepatocyte
Procedure, shortened: (§2)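 Freshly isolated rat hepatocytes (collagenase perfusion, >85% viable, three preparations), incubated with drug at final 0.1–10 µM at 37°C, 0.1–1 x 10^6 cells/mL, 0.5% methanol, alongside the whole-matrix assay. At time points up to 90 min the incubation was centrifuged 30 sec at 7000g, and the supernatant medium was snap-frozen and analysed by LC-MS/MS. Loss of drug from the medium was fitted mono- or biexponentially.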

[3] = Apparent intrinsic clearance in Sprague-Dawley rat hepatocytes assessed per 10^6 cells at 0.1 to 10 uM up to 90 mins by conventional assay; assay type: ADME, cell-based, Hepatocyte; settings: read-out: CLH(app); procedure, shortened: as §1
[4] = (§3) Apparent intrinsic clearance in Sprague-Dawley rat hepatocytes assessed per 10^6 cells at 0.1 to 10 uM up to 90 mins by media-loss method; assay type: ADME, cell-based, Hepatocyte; settings: Sprague-Dawley, read-out: CLH(app); procedure, shortened: as §2
Hepatocyte = experiment: as §3; assay type: ADME, cell-based; settings: 1.5 h, 10 µM; procedure, shortened: as §2

Km at 1.5 h, up to 10 µM [1]	Km at 1.5 h, up to 10 µM [2]	hepatocyte CLint at up to 10 µM [3]	hepatocyte CLint at up to 10 µM [4]	CLH(app) (Hepatocyte)	SMILES
	13 µM	7.1 µL/min/1e6 cells		1705 uL/min/10^6cells	O=C(O)C[C@H](O)C[C@H](O)/C=C/c1c(C2CC2)nc2ccccc2c1-c1ccc(F)cc1 [PITAVASTATIN]
		49.9 µL/min/1e6 cells	49.3 µL/min/1e6 cells		CCOc1cc(CC(=O)N[C@@H](CC(C)C)c2ccccc2N2CCCCC2)ccc1C(=O)O [REPAGLINIDE]
		3.3 µL/min/1e6 cells	1660 µL/min/1e6 cells		CC(C)c1nc(N(C)S(C)(=O)=O)nc(-c2ccc(F)cc2)c1/C=C/[C@@H](O)C[C@@H](O)CC(=O)O [ROSUVASTATIN]

The remaining lines, values behind:

SMILES	Km at 1.5 h, up to 10 µM [1]	Km at 1.5 h, up to 10 µM [2]	hepatocyte CLint at up to 10 µM [3]	hepatocyte CLint at up to 10 µM [4]	CLH(app) (Hepatocyte)
CC(C)c1c(C(=O)Nc2ccccc2)c(-c2ccccc2)c(-c2ccc(F)cc2)n1CC[C@@H](O)C[C@@H](O)CC(=O)O [ATORVASTATIN]	1.3 µM	0.43 µM			
CC[C@H]1OC(=O)[C@H](C)[C@@H](O[C@H]2C[C@@](C)(OC)[C@@H](O)[C@H](C)O2)[C@H](C)[C@@H](O[C@@H]2O[C@H](C)C[C@H](N(C)C)[C@H]2O)[C@](C)(OC)C[C@@H](C)C(=O)[C@H](C)[C@@H](O)[C@]1(C)O [CLARITHROMYCIN]			46 µL/min/1e6 cells	68 µL/min/1e6 cells	
CC[C@H]1OC(=O)[C@H](C)[C@@H](O[C@H]2C[C@@](C)(OC)[C@@H](O)[C@H](C)O2)[C@H](C)[C@@H](O[C@@H]2O[C@H](C)C[C@H](N(C)C)[C@H]2O)[C@](C)(O)C[C@@H](C)C(=O)[C@H](C)[C@@H](O)[C@]1(C)O [ERYTHROMYCIN]	3.5 µM	5.5 µM	26 µL/min/1e6 cells	35 µL/min/1e6 cells	
CC(C)(C(=O)O)c1ccc(C(O)CCCN2CCC(C(O)(c3ccccc3)c3ccccc3)CC2)cc1 (stereo unspecified) [FEXOFENADINE]	4.7 µM				
